Test results reported in ChEMBL document CHEMBL3872267, “Design and synthesis of phosphoryl-substituted diphenylpyrimidines (Pho-DPPYs) as potent Bruton's tyrosine kinase (BTK) inhibitors: Targeted treatment of B lymphoblastic leukemia cell lines” (Bioorg Med Chem, 2017).

Experiments:
[1] = Cell cycle arrest in human Ramos cells assessed as accumulation at S phase at 10 uM measured after 48 hrs by propidium iodide based flow cytometry (reference value: 55.07 %); format: functional
Procedure, shortened: (§1)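 Ramos cells at about 2 × 10⁵ cells/well were treated for 48 h, then fixed overnight in 70% ethanol at 4 °C. After a PBS wash they were stained with propidium iodide for 10 min under subdued light. Cell-cycle phase distribution was determined by flow cytometry.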

[2] = Cell cycle arrest in human Ramos cells assessed as accumulation at S phase at 5 uM measured after 48 hrs by propidium iodide based flow cytometry (reference value: 55.07 %); format: functional; procedure, shortened: as §1
Ramos [3] = experiment: Induction of apoptosis in human Ramos cells assessed as early apoptotic cells at 1 uM measured after 48 hrs by Annexin V-FITC/propidium iodide based flow cytometry relative to control; format: functional
Procedure, shortened: (§2)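 Ramos cells at 1–5 × 10⁵ cells/well were treated for 48 h in medium with 5% FBS, with a DMSO solvent control. They were […], stained with Annexin V-FITC/propidium iodide, and analysed by flow cytometry.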

[4] = molecular target: Tyrosine-protein kinase BTK (Homo sapiens, UniProt Q06187); experiment: Inhibition of human recombinant full-length N-terminal His-tagged BTK expressed in baculovirus infected Sf9 insect cells measured after 60 mins by ADP-Glo kinase assay
Ramos [5] = experiment: Induction of apoptosis in human Ramos cells assessed as late apoptotic cells at 1 uM measured after 48 hrs by Annexin V-FITC/propidium iodide based flow cytometry relative to control; format: functional; procedure, shortened: as §2
[6] = Cell cycle arrest in human Ramos cells assessed as accumulation at G2/M phase at 10 uM measured after 48 hrs by propidium iodide based flow cytometry (reference value: 4.98 %); format: functional; procedure, shortened: as §1
Ramos [7] = experiment: Induction of apoptosis in human Ramos cells assessed as necrotic cells at 1 uM measured after 48 hrs by Annexin V-FITC/propidium iodide based flow cytometry (reference value: 0.2 %); format: functional; procedure, shortened: as §2
[8] = Antiproliferative activity against human Raji cells measured after 48 hrs by CCK-8 assay; format: functional, cell-based
Procedure, shortened: (§3)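 Cells seeded at 2000–3000 cells/well and kept one day at 37 °C, 5% CO₂ in RPMI1640 with 10% FBS. Viability was read by CCK-8 absorbance at 450 nm, and seeding was adjusted to give 0.5–1.2 absorbance. IC50 was derived by curve fitting.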

[9] = Cell cycle arrest in human Ramos cells assessed as accumulation at G0/G1 phase at 10 uM measured after 48 hrs by propidium iodide based flow cytometry (reference value: 39.95 %); format: functional; procedure, shortened: as §1
[10] = Cell cycle arrest in human Ramos cells assessed as accumulation at G2/M phase at 1 uM measured after 48 hrs by propidium iodide based flow cytometry (reference value: 4.98 %); format: functional; procedure, shortened: as §1
[11] = Cell cycle arrest in human Ramos cells assessed as accumulation at G2/M phase at 5 uM measured after 48 hrs by propidium iodide based flow cytometry (reference value: 4.98 %); format: functional; procedure, shortened: as §1
[12] = Cell cycle arrest in human Ramos cells assessed as accumulation at G0/G1 phase at 1 uM measured after 48 hrs by propidium iodide based flow cytometry (reference value: 39.95 %); format: functional; procedure, shortened: as §1
[13] = Antiproliferative activity against human Ramos cells measured after 48 hrs by CCK-8 assay; format: functional, cell-based; procedure, shortened: as §3
[14] = Cell cycle arrest in human Ramos cells assessed as accumulation at S phase at 1 uM measured after 48 hrs by propidium iodide based flow cytometry (reference value: 55.07 %); format: functional; procedure, shortened: as §1
Ramos [15] = experiment: Induction of apoptosis in human Ramos cells assessed as viable cells at 1 uM measured after 48 hrs by Annexin V-FITC/propidium iodide based flow cytometry relative to control; format: functional; conditions: read-out: Activity; procedure, shortened: as §2
Ramos [16] = experiment: Induction of apoptosis in human Ramos cells assessed as viable cells at 5 uM measured after 48 hrs by Annexin V-FITC/propidium iodide based flow cytometry relative to control; format: functional; conditions: read-out: Activity; procedure, shortened: as §2
Ramos [17] = experiment: Induction of apoptosis in human Ramos cells assessed as necrotic cells at 5 uM measured after 48 hrs by Annexin V-FITC/propidium iodide based flow cytometry (reference value: 0.2 %); format: functional; procedure, shortened: as §2
Ramos [18] = experiment: Induction of apoptosis in human Ramos cells assessed as early apoptotic cells at 5 uM measured after 48 hrs by Annexin V-FITC/propidium iodide based flow cytometry relative to control; format: functional; procedure, shortened: as §2
Ramos [19] = experiment: Induction of apoptosis in human Ramos cells assessed as late apoptotic cells at 5 uM measured after 48 hrs by Annexin V-FITC/propidium iodide based flow cytometry relative to control; format: functional; procedure, shortened: as §2
[20] = Cell cycle arrest in human Ramos cells assessed as accumulation at G0/G1 phase at 5 uM measured after 48 hrs by propidium iodide based flow cytometry (reference value: 39.95 %); format: functional; procedure, shortened: as §1
Ramos [21] = experiment: Induction of apoptosis in human Ramos cells assessed as early apoptotic cells at 10 uM measured after 48 hrs by Annexin V-FITC/propidium iodide based flow cytometry relative to control; format: functional; procedure, shortened: as §2
Ramos [22] = experiment: Induction of apoptosis in human Ramos cells assessed as viable cells at 10 uM measured after 48 hrs by Annexin V-FITC/propidium iodide based flow cytometry relative to control; format: functional; procedure, shortened: as §2
Ramos [23] = experiment: Induction of apoptosis in human Ramos cells assessed as necrotic cells at 10 uM measured after 48 hrs by Annexin V-FITC/propidium iodide based flow cytometry (reference value: 0.2 %); format: functional; procedure, shortened: as §2
Ramos [24] = experiment: Induction of apoptosis in human Ramos cells assessed as late apoptotic cells at 10 uM measured after 48 hrs by Annexin V-FITC/propidium iodide based flow cytometry relative to control; format: functional; procedure, shortened: as §2

Sequence of Tyrosine-protein kinase BTK (Q06187 whole entry): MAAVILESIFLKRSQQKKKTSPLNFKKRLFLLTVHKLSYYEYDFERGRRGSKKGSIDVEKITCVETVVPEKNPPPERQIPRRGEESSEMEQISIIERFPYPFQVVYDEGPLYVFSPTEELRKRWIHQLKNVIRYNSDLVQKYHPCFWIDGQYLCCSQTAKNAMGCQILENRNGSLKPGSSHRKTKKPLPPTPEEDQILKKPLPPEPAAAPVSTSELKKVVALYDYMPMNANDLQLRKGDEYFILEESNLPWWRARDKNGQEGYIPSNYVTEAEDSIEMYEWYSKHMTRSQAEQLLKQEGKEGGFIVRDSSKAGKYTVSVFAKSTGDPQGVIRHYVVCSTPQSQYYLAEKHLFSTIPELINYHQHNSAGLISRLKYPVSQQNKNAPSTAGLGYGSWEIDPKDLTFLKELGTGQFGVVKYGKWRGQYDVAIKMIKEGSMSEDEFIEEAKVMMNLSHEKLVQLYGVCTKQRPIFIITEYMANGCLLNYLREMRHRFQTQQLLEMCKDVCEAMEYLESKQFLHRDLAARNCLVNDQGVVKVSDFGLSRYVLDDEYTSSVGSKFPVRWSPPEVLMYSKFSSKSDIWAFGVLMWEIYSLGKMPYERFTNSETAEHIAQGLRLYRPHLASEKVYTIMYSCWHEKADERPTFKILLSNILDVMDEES

Q: For `C=CC(=O)Nc1cccc(Nc2nc(Nc3ccc(OCCCP(=O)(OCC)N4CCOCC4)cc3)ncc2Cl)c1` (stereo not drawn), which Activity [1] is on record?
A: 50.8%

Q: And the Activity [2]?
A: 54.3%

Q: What about the Activity (Ramos [3]) of the same molecule?
A: 27.7%

Q: What about the IC50 [4] of the same molecule?
A: 0.00082 µM

Q: What about the Activity (Ramos [5]) of the same molecule?
A: 5.9%

Q: What about the Activity [6] of the same molecule?
A: 11.2%

Q: What about the Activity (Ramos [7]) of the same molecule?
A: 15.6%

Q: What about the IC50 [8] of the same molecule?
A: 6.69 µM

Q: And the Activity [9]?
A: 38%

Q: What about the Activity [10] of the same molecule?
A: 7.68%

Q: And the Activity [11]?
A: 9.29%

Q: What about the Activity [12] of the same molecule?
A: 36.9%

Q: And the IC50 [13]?
A: 3.17 µM

Q: And the Activity [14]?
A: 55.4%

Q: And the viability at 1 µM (Ramos [15])?
A: 50.9%

Q: And the viability at 5 µM (Ramos [16])?
A: 40.2%

Q: What about the Activity (Ramos [17]) of the same molecule?
A: 14.7%

Q: What about the Activity (Ramos [18]) of the same molecule?
A: 37.6%

Q: And the Activity (Ramos [19])?
A: 7.5%

Q: What about the Activity [20] of the same molecule?
A: 36.4%

Q: For `C=CC(=O)N1CCC[C@@H](n2nc(-c3ccc(Oc4ccccc4)cc3)c3c(N)ncnc32)C1` [IBRUTINIB], which Activity [1] is on record?
A: 50.2%

Q: What about the Activity [6] of the same molecule?
A: 6.57%

Q: What about the Activity (Ramos [21]) of the same molecule?
A: 37%

Q: What about the Activity [9] of the same molecule?
A: 43.2%

Q: What about the Activity (Ramos [22]) of the same molecule?
A: 52%

Q: And the Activity (Ramos [23])?
A: 0.1%

Q: Which IC50 [4] does the source give for `C=CC(=O)Nc1cccc(Nc2nc(Nc3ccc(OCCCP(=O)(OCC)OCC)cc3)ncc2Cl)c1` here?
A: 0.0106 µM

Q: And the IC50 [8]?
A: 6.07 µM

Q: What about the IC50 [13] of the same molecule?
A: 5.4 µM

Q: Which IC50 [4] does the source give for `C=CC(=O)Nc1cccc(Nc2nc(Nc3ccc(CP(=O)(OCC)N4CCOCC4)cc3)ncc2Cl)c1` (stereo not drawn) here?
A: 0.112 µM

Q: And the IC50 [8]?
A: 7.71 µM

Q: And the IC50 [13]?
A: 27.4 µM

Q: Which results are given for `C=CC(=O)Nc1cccc(Nc2nc(Nc3ccc(OCCCP(=O)(OCC)OCC)cc3)ncc2F)c1`?
A: IC50 [4]: 0.0216 µM; IC50 [8]: 16.4 µM; IC50 [13]: 11.5 µM

Q: Which results are given for `C=CC(=O)Nc1cccc(Nc2nc(Nc3ccc(CP(=O)(OCC)OCC)cc3)ncc2Cl)c1`?
A: IC50 [4]: 0.00123 µM; IC50 [8]: 13.5 µM; IC50 [13]: 11.7 µM

Q: For `C=CC(=O)Nc1cccc(Nc2nc(Nc3ccc(CP(=O)(OCC)OCC)cc3)ncc2F)c1`, which IC50 [4] is on record?
A: 0.0321 µM

Q: What about the IC50 [8] of the same molecule?
A: 34.9 µM

Q: What about the IC50 [13] of the same molecule?
A: 9.36 µM

Q: Which Activity [1] does the source give for `C=CC(=O)Nc1cccc(Nc2nc(Nc3ccc(OCCOC)cc3)ncc2F)c1` [SPEBRUTINIB] here?
A: 47.9%

Q: And the Activity [6]?
A: 20.9%

Q: What about the Activity (Ramos [21]) of the same molecule?
A: 21.1%

Q: What about the Activity [9] of the same molecule?
A: 31%

Q: And the Activity (Ramos [24])?
A: 20.4%

Q: What about the viability at 10 µM (Ramos [22]; Homo sapiens, Ramos, 48 h, read-out: Activity) of the same molecule?
A: 54.2%

Q: And the Activity (Ramos [23])?
A: 4.3%
